Each structure is given as a SMILES string.

The data set can be described thus: Toxicity liver stage against HepG2, at 10uM. In kind it is cell-based. On the set-up: test concentration 10 uM, cell line HepG2-A16-CD81EGFP. As to conditions: human, HepG2-A16-CD81EGFP cells; read-out: INHIBITION
The gist of the method:
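Uninfected HepG2-A16-CD81EGFP cells, 3 × 10^3 per well, 1536-well, plated on prespotted compound at 10 μM final, parasite-free screening media added to match infected plates; puromycin 10 μM positive, DMSO 0.5% negative; run in parallel with 48 h PbLuc assay at 37 °C, 5% CO2; viability by CellTiter-Glo luminescence, normalized to controls.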
On to `Cc1nc(O)ccc1C(=O)NCc1ncoc1C`, for which the cytotoxicity at 10 µM turned out to be 5.68%.

Take `Cc1ccc(CN2CC[C@H]3CO[C@H](CN4CCN(C)CC4)[C@H]3C2)o1`: the cytotoxicity at 10 µM was -118%.

Turning to `NC(=O)C1(Cc2ccccc2-c2cncnc2)CCCNC1` (configuration not stated), the cytotoxicity at 10 µM is 3.35%.

For the compound `CCN1CCOC(CNCc2cnc(C(C)(C)C)s2)C1` (configuration not stated), the cytotoxicity at 10 µM is -2.24%.

As for `CCN(C(c1cccnc1)c1ccc(F)cc1F)S(C)(=O)=O` (configuration not stated), the cytotoxicity at 10 µM was found to be 10.8%.

`Cc1cnn(CC(C)NCc2cc(=O)n3ccccc3n2)c1` (configuration not stated): the cytotoxicity at 10 µM is -5.3%.

With `CC(c1ccncn1)N(C)Cc1cc2cc3c(cc2[nH]c1=O)OCO3` (configuration not stated), the cytotoxicity at 10 µM came out at 9.83%.

For `CCc1cc(CNC(=O)N2Cc3ccccc3N(C)CC2C)on1` (configuration not stated), the cytotoxicity at 10 µM came to 4.38%.

Take `Cc1nc(N2CCCC2)nc2c1CCN(C(=O)c1ccoc1C)CC2`: the cytotoxicity at 10 µM is -111%.

Take `COCC1CC2(CCN(Cc3ccoc3)CC2)CN1C(C)C` (configuration not stated): the cytotoxicity at 10 µM is 0.803%.

Turning to `CC(C)CN1C[C@@H]2OCC(=O)N(Cc3nccn3C)[C@@H]2C1`, the cytotoxicity at 10 µM worked out at 0.174%.

For the compound `O=C(O)CCc1cc2n(n1)CCCN(C(=O)c1ccc(F)cc1F)C2`, the cytotoxicity at 10 µM was -0.168%.

Take `C=Cn1cc(CN2CCC(c3ncc(Cl)cc3S(C)(=O)=O)CC2)c(C)n1`: the cytotoxicity at 10 µM came to 7.38%.

`CC(C)c1nccn1CC1CCCN1Cc1nc2ccccc2n1C` (configuration not stated): the cytotoxicity at 10 µM was -43.9%.

On to `O=C1N(c2cccnc2)CCC12CCCN(Cc1ccco1)C2` (configuration not stated), for which the cytotoxicity at 10 µM is -5.79%.

Consider `NC(=O)CN1CC2(CCC1=O)CCN(Cc1ccc(Cl)c(F)c1)CC2`, for which the cytotoxicity at 10 µM was -5%.

Take `O=C(CCCNc1ncccn1)Nc1cc(C(F)(F)F)c[nH]c1=O`: the cytotoxicity at 10 µM was -1.34%.

As to `CCC(=O)c1ccc(OCC(=O)N(C)C(C)c2ccon2)cc1` (configuration not stated), the cytotoxicity at 10 µM worked out at 1.71%.

As to `c1cc(-c2noc(-c3cc(C4CC4)on3)n2)cc(N2CCCCC2)n1`, the cytotoxicity at 10 µM was 4.64%.

Take `Cc1nonc1C1CCCN1C(=O)c1cn2ccsc2n1` (configuration not stated): the cytotoxicity at 10 µM was determined as 9.59%.

Regarding `COCCCN(Cc1ccccn1)S(=O)(=O)N(C)C`, the cytotoxicity at 10 µM came to 12%.

Regarding `COc1ccccc1/C=C/CNCC1CCc2nncn2C1` (configuration not stated), the cytotoxicity at 10 µM amounted to 3.91%.

With `COCCNC(=O)NCc1ccc(OC(C)C)c(F)c1`, the cytotoxicity at 10 µM is -8.48%.

On to `O=C(CCn1ccc2ccc(Cl)cc21)NCc1ccc(C(=O)O)cc1`, for which the cytotoxicity at 10 µM was -0.411%.

With `Cc1cc(C)c2cc(CNCc3ccc(C)o3)c3nn(C)c(=O)n3c2c1`, the cytotoxicity at 10 µM is -1.83%.

In the case of `c1ccc(C(CC2CN(Cc3c[nH]cn3)CCO2)c2ccccc2)cc1` (configuration not stated), the cytotoxicity at 10 µM is -5.54%.

Regarding `CN(C)[C@@H]1CCN(c2ncc(F)cn2)[C@H]1Cc1ccncc1`, the cytotoxicity at 10 µM is -1.96%.

With `Cc1c[nH]nc1C1CCCN1Cc1ccncc1` (configuration not stated), the cytotoxicity at 10 µM amounted to 13.1%.

For `Cc1nc(C)n(C2CCCN(C(=O)c3cc(C4CC4)on3)C2)n1` (configuration not stated), the cytotoxicity at 10 µM was -3.87%.

Consider `Cc1cnn(CC2CN(Cc3ccc(C(N)=O)cc3)CCO2)c1` (configuration not stated), for which the cytotoxicity at 10 µM was -2.28%.

Turning to `CCOCC(O)CN1CCN(C(=O)c2cc(C)ccc2OC)CC1` (configuration not stated), the cytotoxicity at 10 µM stood at 5.35%.

On to `CCc1nsc(N2CCCN(C(=O)COc3ccccc3)CC2)n1`, for which the cytotoxicity at 10 µM is -1.74%.

Take `COc1cc(N2CCC(c3nccn3CCCN(C)C)CC2)nc(N)n1`: the cytotoxicity at 10 µM is -7.41%.

Consider `COc1cccc(-c2cc(NCCO)nc3[nH]ccc23)n1`, for which the cytotoxicity at 10 µM came out at 4.46%.

With `CN(Cc1ccsc1)C(=O)Nc1ccc(N2CCCC2)nc1`, the cytotoxicity at 10 µM is -10.5%.

Regarding `Cc1nnc(CN2C[C@H](NC(=O)C3CCOCC3)[C@@H](C(C)C)C2)s1`, the cytotoxicity at 10 µM is -3.41%.

Regarding `O=C(NCCCc1ccncc1)C1CCCN(Cc2ccco2)C1` (configuration not stated), the cytotoxicity at 10 µM amounted to 20.1%.

For `CCS(=O)(=O)NC1CCCN(c2cc(C)ccc2F)C1=O` (configuration not stated), the cytotoxicity at 10 µM came out at 3.07%.

With `COC(=O)Nc1nc2c(s1)CN(C(=O)NCc1cccs1)CC2`, the cytotoxicity at 10 µM is 3.89%.

As to `COc1c(CNCc2cccc(CS(C)(=O)=O)c2)c(C)nn1C`, the cytotoxicity at 10 µM was -5.6%.

Regarding `COCCN1C(=O)C[C@@H]2[C@H]1CCN2C(=O)COc1ccccc1`, the cytotoxicity at 10 µM is -0.902%.

As to `CC(=O)NCc1ccc(S(=O)(=O)NC(=O)c2ccc3c(c2)COC3)cc1`, the cytotoxicity at 10 µM was 6.42%.

Regarding `Cc1cc(CN2CCc3nn(C(C)C)c(=O)cc3C2)no1`, the cytotoxicity at 10 µM was -13.8%.

Consider `CC(NC(=O)NCCCc1n[nH]c(N)c1C#N)c1cccs1` (configuration not stated), for which the cytotoxicity at 10 µM was -6.8%.

For the compound `CN(Cc1nnc(C2CC2)n1C)C1CCN(Cc2ccon2)C1` (configuration not stated), the cytotoxicity at 10 µM is -9.04%.

In the case of `O=C(NC1CCS(=O)(=O)C1)c1sccc1-c1ccc(F)cc1` (configuration not stated), the cytotoxicity at 10 µM was 8.14%.

Regarding `COc1ccc(NC(=O)N2CCN(CCSc3ccccc3)CC2)cc1`, the cytotoxicity at 10 µM stood at 6.13%.

Regarding `CC(C)(N)c1cn(C2CCN(C3CCSCC3)CC2)nn1`, the cytotoxicity at 10 µM was -10.7%.

With `CCc1ccc(O)c(C(=O)N2CCN(CC(=O)N3CCCCC3)CC2)c1`, the cytotoxicity at 10 µM was 9.06%.

For the compound `Cc1csc(C2CCCN(C(=O)c3cnc4n[nH]c(C)c4c3)C2)n1` (configuration not stated), the cytotoxicity at 10 µM was -9.39%.

In the case of `CN(CC1CCOCC1)C(=O)NCCCN1CCCCC1`, the cytotoxicity at 10 µM came to 0.105%.

Consider `Cc1noc(C)c1CCCNC(=O)Nc1ccc2c(c1)CC(=O)N2`, for which the cytotoxicity at 10 µM is -16%.

Consider `CC(C)c1nc(C2CCCN(C(=O)CN(C)S(C)(=O)=O)C2)no1` (configuration not stated), for which the cytotoxicity at 10 µM is -0.304%.

As to `CN(C(=O)COCc1ccccc1)C1CCN(CC2CCOC2)CC1` (configuration not stated), the cytotoxicity at 10 µM was -3.7%.

For `CC(=O)N1N=C(Cc2ccccc2)OC1C(=O)NCC(C)C` (configuration not stated), the cytotoxicity at 10 µM is -4.52%.

On to `c1sc(C2CCCCC2)nc1CN1CCn2c(nnc2C2CC2)C1`, for which the cytotoxicity at 10 µM was -6.61%.

As for `Cc1c(Cl)cccc1NC(=O)c1nc[nH]n1`, the cytotoxicity at 10 µM is -7.93%.

In the case of `O=C(NCCN1CCOCC1)c1ccc(-c2ccc(F)cc2)nc1O`, the cytotoxicity at 10 µM was determined as 2.25%.

On to `CCOCc1nn(C)c2c1CN(C(=O)c1ccno1)CC2`, for which the cytotoxicity at 10 µM was determined as 8.61%.

On to `CC(C)[C@@H]1CN(c2ccc(C(F)(F)F)cn2)C[C@H]1NS(C)(=O)=O`, for which the cytotoxicity at 10 µM was 8.46%.

For the compound `Cc1cccc(-c2nnn3c2COC(CNS(=O)(=O)C2CC2)C3)c1` (configuration not stated), the cytotoxicity at 10 µM is -110%.

On to `Cc1nc(CN2CCCC(Nc3ncnc4c3CCC4)C2)no1` (configuration not stated), for which the cytotoxicity at 10 µM turned out to be 34.3%.

With `CCCn1cc(S(=O)(=O)N[C@H]2CN(CCO)C[C@@H]2C2CC2)cn1`, the cytotoxicity at 10 µM is -11.3%.

For `CO[C@H]1CN(S(=O)(=O)c2ccc(F)cc2)C[C@@]12CCCO2`, the cytotoxicity at 10 µM was 13.2%.

As to `Cn1ccnc1CN1CCC(F)(F)C2(CCN(c3cccnc3)C2)C1` (configuration not stated), the cytotoxicity at 10 µM was -98.8%.

Regarding `COCCNC(=O)CSc1nnc(OC(C)C)s1`, the cytotoxicity at 10 µM was -5.7%.

Take `CC(C)n1[nH]c(=O)c2c1NC(=O)CC2c1ccc(C#N)cc1` (configuration not stated): the cytotoxicity at 10 µM came out at 3.92%.

With `O=C(NCCO)C1(Cc2ccccc2-c2ccncc2)CCOCC1`, the cytotoxicity at 10 µM is 2.27%.

Take `COc1c(C)cnc(CN2CCOC(CNc3cccnn3)C2)c1C` (configuration not stated): the cytotoxicity at 10 µM is -10.5%.

In the case of `O=C1CC2(CCN(Cc3cccnc3)C2)CN1c1cncnc1` (configuration not stated), the cytotoxicity at 10 µM was -65.7%.

Take `O=C(C1CCC1)N1CC[C@H](O)[C@@H]1Cc1cccnc1`: the cytotoxicity at 10 µM was -105%.

In the case of `CCNC(=O)CCC(=O)Nc1ccc2nn(C(C)C)cc2c1`, the cytotoxicity at 10 µM is -141%.

As for `CC(C)(C)C(=O)c1ccsc1NC(=O)CCNC(=O)c1ccco1`, the cytotoxicity at 10 µM was -52.7%.

As to `CCCOCC1CCN(C(=O)c2cnc(-c3cccnc3)nc2O)C1` (configuration not stated), the cytotoxicity at 10 µM was -2.55%.

Turning to `N#Cc1ccc(OC2CCN(C(=O)c3cncc(Br)c3)CC2)nc1`, the cytotoxicity at 10 µM came out at 3.05%.

For the compound `CN(C)C(=O)COCC1CN(CC2CCOCC2)Cc2ncn(C)c21` (configuration not stated), the cytotoxicity at 10 µM amounted to 1.03%.

As to `CN(Cc1cccs1)C(=O)CN(C)C1CCc2ccccc21` (configuration not stated), the cytotoxicity at 10 µM turned out to be 10.1%.

With `Cc1ccc(CN[C@@H]2COC[C@H]2Cc2cc(C)no2)cc1`, the cytotoxicity at 10 µM is -23.2%.

For `CCN(Cc1ccoc1)C(=O)C1CCN(C(=O)OC(C)(C)C)C1` (configuration not stated), the cytotoxicity at 10 µM was -15.5%.

Turning to `CN(CCc1nc2ccccc2c(=O)[nH]1)CCC(F)(F)F`, the cytotoxicity at 10 µM was -2.27%.

As to `CCNC(=O)C1(Cc2cc(-c3ccccc3)no2)CCCN(C(C)C)C1` (configuration not stated), the cytotoxicity at 10 µM was 1.62%.

As to `Cc1cccc2[nH]c(COCC(=O)N3CCCn4cncc4C3)nc12`, the cytotoxicity at 10 µM turned out to be 2.03%.

As to `Cc1ncc(CNCC(=O)NCC(F)(F)F)n1-c1ccccc1`, the cytotoxicity at 10 µM stood at 5.57%.

For `COc1c(C2CCCN2Cc2csc(C(C)C)n2)c(C)nn1C` (configuration not stated), the cytotoxicity at 10 µM was -1.53%.

Regarding `Cn1cccc1C1CCCN1Cc1noc(C(C)(C)C)n1` (configuration not stated), the cytotoxicity at 10 µM is -4.4%.

In the case of `Cc1nc[nH]c1CN1C[C@H]2CC[C@@H](C1)N(C(=O)c1cnn(C)c1)C2`, the cytotoxicity at 10 µM was 2.42%.

Take `Cc1cnc(N2CCc3c(c(COc4cncnc4)nn3C)C2)nc1`: the cytotoxicity at 10 µM is -98.8%.

Regarding `CCC(C)Oc1ccc(CNCCc2c[nH]cn2)cc1Cl` (configuration not stated), the cytotoxicity at 10 µM came out at 1.09%.

`COc1ccc([C@@H](C)n2ccnc2-c2cc3n(n2)CCCNC3)cc1`: the cytotoxicity at 10 µM is -8.48%.

Turning to `COc1ncccc1-c1cc(C(N)=O)ccn1`, the cytotoxicity at 10 µM is 7.81%.

On to `N#Cc1c(F)cccc1N1CCN(C(=O)Nc2nncs2)CC1`, for which the cytotoxicity at 10 µM is -0.908%.

For the compound `CC(C)[C@@H](CO)Nc1cc(-c2cn[nH]c2)ncn1`, the cytotoxicity at 10 µM is -11.3%.

As to `CC1CN(c2ncnc3sccc23)CCN1c1nccs1` (configuration not stated), the cytotoxicity at 10 µM was 32.1%.

In the case of `COc1c(C2CC(=O)Nc3[nH]ncc32)cc2c(c1OC)OCO2` (configuration not stated), the cytotoxicity at 10 µM came to 3.66%.

Regarding `COc1cccc(S(=O)(=O)NC(=O)COC2CCCC2)c1`, the cytotoxicity at 10 µM was -7.1%.

Take `Cc1nc(CNCC2COCc3c(-c4ccoc4)nnn3C2)cs1` (configuration not stated): the cytotoxicity at 10 µM stood at 8.22%.

As to `COc1ccnc(N2C[C@H]3CC[C@@H](C2)N(CC2CCC2)C3=O)n1`, the cytotoxicity at 10 µM was -0.054%.

The values are drawn from ChEMBL document CHEMBL4513216, “Probing the Open Global Health Chemical Diversity Library for Multistage-Active Starting Points for Next-Generation Antimalarials” (ACS Infect Dis, 2020).
